# Reference: ChEMBL document CHEMBL2169846, “Design and synthesis of Pictet-Spengler condensation products that exhibit oncogenic-RAS synthetic lethality and induce non-apoptotic cell death” (Bioorg Med Chem Lett, 2012)
# Calls of active or inactive are those of the source. The calls are words filed in the database; no cut-off is given here.
# What was measured:
# [1] = Cytotoxicity against human HT1299 cells after 48 hrs by alamar blue assay; type: functional; details: HT1299, 48 h, read-out: LC50 (the source's name)
# [2] = system: E3 ubiquitin-protein ligase Mdm2 (Homo sapiens), Q00987 [C464A]; assay: Inhibition of Mdm2 C464A mutant at 20 ug/mL after 2 hrs by cell-based luciferase assay
# RKO = assay: Cytotoxicity against human RKO cells after 48 hrs by alamar blue assay; type: functional; details: read-out: LC50 (the source's name)
# MCF7 = assay: Cytotoxicity against human MCF7 cells after 48 hrs by alamar blue assay; type: functional; details: MCF7, 48 h, read-out: LC50 (the source's name)
# [3] = target: E3 ubiquitin-protein ligase Mdm2 (Homo sapiens) (UniProt Q00987); assay: Inhibition of wild type Mdm2 at 20 ug/mL after 2 hrs by cell-based luciferase assay
# U2OS [4] = assay: Cytotoxicity against human U2OS cells after 48 hrs by alamar blue assay; type: functional; details: read-out: LC50 (the source's name)
# [5] = Cytotoxicity against human BJeLR cells expressing RAS G12V mutant after 48 hrs by alamar blue assay; type: functional, cell-based; details: read-out: LC50 (the source's name)
# [6] = Cytotoxicity against human BJeH cells expressing wild type RAS after 48 hrs by alamar blue assay; type: functional, cell-based; details: read-out: LC50 (the source's name)
# BJeH [7] = assay: Cytotoxicity against human BJeH cells expressing wild type RAS at 20 ug/mL after 48 hrs by alamar blue assay; type: functional, cell-based
# HT-1080 = assay: Cytotoxicity against human HT1080 cells after 48 hrs by alamar blue assay; type: functional; details: HT-1080, 48 h, read-out: LC50 (the source's name)
# BJeH [8] = assay: Induction of apoptosis in human BJeH cells expressing wild type RAS assessed as caspase 7 activation after 28 hrs by Apo-One assay; type: functional, cell-based
# Method in brief: (§1)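 BJ-TERT and BJ-TERT/LT/ST/RAS(V12) cells given compound as a two-fold, 14-point dilution series for 28 h. Alamar blue then added for viability, and caspase 3/7 activation detected by Apo-ONE in the same wells.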
# BJeH [9] = assay: Induction of apoptosis in human BJeH cells expressing wild type RAS assessed as caspase 3 activation after 28 hrs by Apo-One assay; type: functional, cell-based; method in brief: as §1
# BJeLR [10] = assay: Induction of apoptosis in human BJeLR cells expressing RAS G12V mutant assessed as caspase 7 activation after 28 hrs by Apo-One assay; type: functional, cell-based; method in brief: as §1
# BJeLR [11] = assay: Induction of apoptosis in human BJeLR cells expressing RAS G12V mutant assessed as caspase 3 activation after 28 hrs by Apo-One assay; type: functional, cell-based; method in brief: as §1
# U2OS [12] = assay: Cytotoxicity against human U2OS cells at 20 ug/mL after 48 hrs by alamar blue assay; type: functional, cell-based
# [13] = Ratio of MEL24 LC50 to compound LC50 for human BJeLR cells expressing RAS G12V mutant; type: functional
# BJeLR [14] = assay: Cytotoxicity against human BJeLR cells expressing RAS G12V mutant at 10 uM at 12 hrs by trypan blue staining; type: functional, cell-based
# BJeH [15] = assay: Induction of reactive oxygen species production in human BJeH cells expressing wild type RAS after 6 hrs by DCF-based flow cytometric analysis; type: functional, cell-based
# BJeH [16] = assay: Cytotoxicity against human BJeH cells expressing wild type RAS at 10 uM after 24 hrs by trypan blue staining; type: functional, cell-based
# BJeLR [17] = assay: Induction of reactive oxygen species production in human BJeLR cells expressing RAS G12V mutant after 6 hrs by DCF-based flow cytometric analysis; type: functional, cell-based
# BJeLR [18] = assay: Cytotoxicity against human BJeLR cells expressing RAS G12V mutant at 10 uM at 24 hrs by trypan blue staining; type: functional, cell-based
# Chain of E3 ubiquitin-protein ligase Mdm2 (Homo sapiens) (Q00987 whole entry, looked up): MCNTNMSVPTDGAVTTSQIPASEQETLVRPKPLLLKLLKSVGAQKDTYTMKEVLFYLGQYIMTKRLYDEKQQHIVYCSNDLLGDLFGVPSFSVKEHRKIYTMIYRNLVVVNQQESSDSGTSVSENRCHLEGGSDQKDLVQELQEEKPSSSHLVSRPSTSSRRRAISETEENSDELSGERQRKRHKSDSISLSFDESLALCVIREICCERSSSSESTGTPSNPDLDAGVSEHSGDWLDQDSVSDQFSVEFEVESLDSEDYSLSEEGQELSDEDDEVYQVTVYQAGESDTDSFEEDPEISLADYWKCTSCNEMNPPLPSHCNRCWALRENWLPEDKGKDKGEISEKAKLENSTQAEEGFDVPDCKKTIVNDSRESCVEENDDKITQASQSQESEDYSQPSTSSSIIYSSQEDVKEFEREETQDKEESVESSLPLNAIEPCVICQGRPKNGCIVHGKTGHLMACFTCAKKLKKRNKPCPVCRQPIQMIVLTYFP
# Chain of E3 ubiquitin-protein ligase Mdm2 (Homo sapiens), Q00987 [C464A] (Q00987 whole entry C464A): as the sequence (Q00987 whole entry, looked up) above, with C464A counted along it
Structure (SMILES),CC50 [1],inhibition [2],CC50 (RKO),CC50 (MCF7),inhibition [3],CC50 (U2OS [4]),CC50 [5],CC50 [6],Activity (BJeH [7]),CC50 (HT-1080),also measured
COC(OC)C1c2[nH]c3ccccc3c2CCN1C(=O)OCc1ccccc1 (stereo not given),52.6 µM,inactive,22.3 µM,6.5 µM,inactive,10.2 µM,10.2 µM,52.6 µM,–,–,–
CC(C=O)C1c2c(c3ccccc3n2C(=O)OC(C)(C)C)CCN1C(=O)OC(C)(C)C (stereo not given),46.7 µM,inactive,7.7 µM,11.4 µM,inactive,10 µM,46.7 µM,–,inactive,13.7 µM,–
CN1C(=O)C(C2NCCc3c2[nH]c2ccccc32)C(=O)N(C)C1=O (stereo not given),32.8 µM,inactive,30.9 µM,31.2 µM,inactive,29.4 µM,23.3 µM,32.2 µM,–,16.5 µM,Activity (BJeH [8]): Active; Activity (BJeH [9]): Active; Activity (BJeLR [10]): Active; Activity (BJeLR [11]): Active
CN1C(=O)C(C2NC=Cc3c2[nH]c2ccccc32)C(=O)N(C)C1=O (stereo not given),61.7 µM,inactive,25 µM,61.7 µM,inactive,–,12.9 µM,–,inactive,16 µM,Activity (U2OS [12]): inactive; Ratio [13]: 2
CCOc1ccccc1-n1c(C(C)N2CCN(C(=O)COc3ccc(Cl)cc3)CC2)nc2ccccc2c1=O (stereo not given),–,–,–,–,–,–,–,–,–,–,Activity (BJeLR [14]): Active; Activity (BJeH [15]): Active; Activity (BJeH [16]): inactive; Activity (BJeLR [17]): Active; Activity (BJeLR [18]): Active
